Data: publication PMC5869691 (Organic letters, 2018)
≈ marks a conversion by molar mass, not a printed value.

Columns and labels:
bacterial membranes = test: SYTOX uptake assay; type: cell-based; conditions: SYTOX fluorescence; positive control 12,3,2,3,12
How it was run: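 All synthetic test compounds were run in a SYTOX uptake assay for membrane damage in S. aureus cells. Uptake was scored qualitatively as positive or negative.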

S. aureus = test: minimum inhibitory concentration; type: cell-based, Staphylococcus aureus
How it was run: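 Each synthetic test compound was tested against S. aureus SH1000, with USA300 and ATCC33591 as additional strains. MIC was read in both iron-rich medium (IRM) and iron-depleted medium (IDM), and values are given in μM. Vancomycin was the positive control run in parallel.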

## CC(=O)[C@H](C)C[C@@H](C)C[C@H](C)CC[C@@H](O)C[C@@H](O)[C@@H](CC(C)C)[C@@H](O)c1cc(O)cc(O)c1 [Baulamycin B, baulamycin B]
Bacterial membranes
  membrane disruption (SYTOX uptake): exception
S. aureus
  MIC against S. aureus: 500 µM (≈ 233 µg/mL)

## CCC(=O)[C@H](C)C[C@@H](C)C[C@H](C)CC[C@@H](O)C[C@@H](O)[C@@H](CC(C)C)[C@@H](O)c1cc(O)cc(O)c1 [Baulamycin A, baulamycin A]
Bacterial membranes
  membrane disruption (SYTOX uptake): tested positive for membrane disruption
